Assay results taken from ChEMBL document CHEMBL4706553, “Discovery of potent small molecule PROTACs targeting mutant EGFR” (Eur J Med Chem, 2020).
Activity calls are given as the source filed them.

Experiments:
A-431 = assay: Antiproliferative activity against human A431 cells expressing wild type EGFR assessed as cell growth inhibition measured after 72 hrs by MTT assay; type: functional, cell-based; conditions: A-431, 72 h
In short: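 Cells were seeded at 3000–8000/well and allowed 24 h, then exposed to serial compound concentrations for 72 h. MTT (5 mg/mL stock in PBS) was added for 4 h, supernatant removed and DMSO added. IC50, defined as 50% growth inhibition, was derived by nonlinear regression (log inhibitor vs response).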

HCC827 = assay: Induction of cell cycle arrest in human HCC827 cells assessed as accumulation at G1 phase at 10 to 100 nM measured after 48 hrs by propidium iodide staining based flow cytometry analysis; type: functional; conditions: dose 10-100 nM
In short: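 Cell cycle: cells were seeded at 0.5–1 × 10⁶ per well for 24 h, then treated 48 h. They were collected and washed twice in PBS, stained with PI/RNase at 37 °C for 15 min, and analysed by flow cytometry. n = 2.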

[1] = target: von Hippel-Lindau disease tumor suppressor/Epidermal growth factor receptor (Homo sapiens, UniProt P00533+P40337); assay: Protac activity at VHL/EGFR del19 mutant in human HCC827 cells assessed as induction of EGFR degradation measured after 48 hrs by Western blot analysis; type: cell-based
Sequence of von Hippel-Lindau disease tumor suppressor/Epidermal growth factor receptor (P00533 whole entry, looked up, stated change not applied): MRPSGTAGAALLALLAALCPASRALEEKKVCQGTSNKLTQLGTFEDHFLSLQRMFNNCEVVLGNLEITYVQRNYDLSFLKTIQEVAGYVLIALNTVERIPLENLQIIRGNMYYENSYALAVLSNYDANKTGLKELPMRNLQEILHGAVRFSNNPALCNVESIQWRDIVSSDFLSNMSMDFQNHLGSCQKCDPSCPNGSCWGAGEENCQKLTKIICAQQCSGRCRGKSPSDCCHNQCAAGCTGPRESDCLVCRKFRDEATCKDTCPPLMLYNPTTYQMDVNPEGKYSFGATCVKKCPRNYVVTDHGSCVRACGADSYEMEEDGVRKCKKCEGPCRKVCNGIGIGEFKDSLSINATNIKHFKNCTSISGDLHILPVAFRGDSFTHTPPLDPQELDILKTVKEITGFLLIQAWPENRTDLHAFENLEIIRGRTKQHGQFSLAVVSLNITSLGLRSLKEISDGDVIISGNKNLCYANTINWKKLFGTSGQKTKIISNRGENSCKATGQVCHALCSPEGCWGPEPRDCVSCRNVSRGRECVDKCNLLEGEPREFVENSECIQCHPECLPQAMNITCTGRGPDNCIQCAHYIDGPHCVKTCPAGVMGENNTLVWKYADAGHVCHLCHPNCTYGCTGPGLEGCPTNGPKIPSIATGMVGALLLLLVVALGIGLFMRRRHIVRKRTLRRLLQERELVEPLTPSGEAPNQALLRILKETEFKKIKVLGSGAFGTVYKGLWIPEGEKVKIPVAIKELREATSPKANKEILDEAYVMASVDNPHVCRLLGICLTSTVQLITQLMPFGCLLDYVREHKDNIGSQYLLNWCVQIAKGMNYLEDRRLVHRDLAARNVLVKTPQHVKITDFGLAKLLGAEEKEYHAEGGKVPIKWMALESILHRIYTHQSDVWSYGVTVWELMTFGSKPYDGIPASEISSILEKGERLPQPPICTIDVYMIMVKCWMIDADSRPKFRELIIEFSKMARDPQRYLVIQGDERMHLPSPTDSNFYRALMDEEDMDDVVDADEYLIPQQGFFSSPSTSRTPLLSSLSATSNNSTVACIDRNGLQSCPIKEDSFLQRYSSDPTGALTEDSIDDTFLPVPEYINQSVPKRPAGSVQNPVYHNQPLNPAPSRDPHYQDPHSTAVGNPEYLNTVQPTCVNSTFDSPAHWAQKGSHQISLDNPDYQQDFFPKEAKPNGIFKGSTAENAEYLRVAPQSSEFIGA
Sequence of von Hippel-Lindau disease tumor suppressor/Epidermal growth factor receptor (P40337 whole entry, looked up, stated change not applied): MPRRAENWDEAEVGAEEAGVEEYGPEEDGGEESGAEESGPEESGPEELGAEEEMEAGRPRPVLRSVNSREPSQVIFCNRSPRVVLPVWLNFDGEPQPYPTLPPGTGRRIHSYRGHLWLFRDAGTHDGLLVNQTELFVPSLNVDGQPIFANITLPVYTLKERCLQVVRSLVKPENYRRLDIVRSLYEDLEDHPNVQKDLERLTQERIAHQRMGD
In short: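 HCC827 cells seeded at 0.5–1 × 10⁶ per well, then treated at the stated concentrations for 48 h. EGFR by Western blot; n = 3. DC₅₀ (concentration giving 50% EGFR loss) by nonlinear regression, log(inhibitor) vs response.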

[2] = tested on: von Hippel-Lindau disease tumor suppressor/Epidermal growth factor receptor (Homo sapiens), P00533+P40337 [L858R,T790M]; assay: Protac activity at VHL/EGFR L858R/T790M mutant in human H1975 cells assessed as maximal induction of degradation of EGFR incubated for 48 hrs by Western blot analysis relative to control; type: cell-based; conditions: NCI-H1975
Sequence of von Hippel-Lindau disease tumor suppressor/Epidermal growth factor receptor (Homo sapiens), P00533+P40337 [L858R,T790M] (P00533 whole entry T790M/L858R): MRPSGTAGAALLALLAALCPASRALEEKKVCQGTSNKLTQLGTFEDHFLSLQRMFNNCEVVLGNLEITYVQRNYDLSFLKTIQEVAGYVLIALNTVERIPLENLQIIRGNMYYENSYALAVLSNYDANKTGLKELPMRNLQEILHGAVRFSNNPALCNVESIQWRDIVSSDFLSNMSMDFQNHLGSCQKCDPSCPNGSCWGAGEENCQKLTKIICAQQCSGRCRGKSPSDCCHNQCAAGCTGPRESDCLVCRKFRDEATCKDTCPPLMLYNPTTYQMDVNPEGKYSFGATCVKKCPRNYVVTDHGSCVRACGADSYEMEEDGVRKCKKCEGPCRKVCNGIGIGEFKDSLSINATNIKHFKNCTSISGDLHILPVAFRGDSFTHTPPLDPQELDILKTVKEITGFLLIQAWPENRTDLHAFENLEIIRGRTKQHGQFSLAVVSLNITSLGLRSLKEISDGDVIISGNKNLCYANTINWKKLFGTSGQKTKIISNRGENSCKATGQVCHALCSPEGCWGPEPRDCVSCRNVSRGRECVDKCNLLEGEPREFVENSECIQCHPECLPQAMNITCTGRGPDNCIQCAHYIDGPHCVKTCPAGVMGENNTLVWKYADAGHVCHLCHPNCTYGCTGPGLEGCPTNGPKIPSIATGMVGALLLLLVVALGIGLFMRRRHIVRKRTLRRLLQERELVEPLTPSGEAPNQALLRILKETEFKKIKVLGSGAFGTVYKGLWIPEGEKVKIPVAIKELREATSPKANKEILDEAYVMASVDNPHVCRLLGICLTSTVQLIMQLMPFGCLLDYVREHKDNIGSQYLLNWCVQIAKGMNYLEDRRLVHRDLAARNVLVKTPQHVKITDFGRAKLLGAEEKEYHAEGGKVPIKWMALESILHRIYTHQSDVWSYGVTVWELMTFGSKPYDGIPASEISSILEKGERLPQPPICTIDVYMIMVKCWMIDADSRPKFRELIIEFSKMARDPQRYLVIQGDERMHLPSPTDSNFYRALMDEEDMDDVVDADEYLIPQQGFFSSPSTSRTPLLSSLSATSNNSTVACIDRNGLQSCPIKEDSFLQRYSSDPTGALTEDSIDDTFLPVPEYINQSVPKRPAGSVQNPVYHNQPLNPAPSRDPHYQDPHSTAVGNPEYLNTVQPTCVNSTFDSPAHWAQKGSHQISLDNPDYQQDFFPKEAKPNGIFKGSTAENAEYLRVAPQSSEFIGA
Sequence of von Hippel-Lindau disease tumor suppressor/Epidermal growth factor receptor (Homo sapiens), P00533+P40337 [L858R,T790M] (P40337 whole entry partner): as the sequence (P40337 whole entry, looked up, stated change not applied) above
In short: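 H1975 cells exposed to the stated concentrations for 48 h. EGFR by Western blot; n = 3. DC₅₀ by nonlinear regression, log(inhibitor) vs response.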

[3] = tested on: von Hippel-Lindau disease tumor suppressor/Epidermal growth factor receptor (Homo sapiens), P00533+P40337 [UNDEFINED MUTATION]; assay: Protac activity at VHL/EGFR del19 mutant in human HCC827 cells assessed as induction of EGFR degradation at 0.033 uM pretreated with VHL ligand, VHL-Ac for 2 hrs followed by incubation with compound for 24 hrs by Western blot analysis; type: cell-based
Sequence of von Hippel-Lindau disease tumor suppressor/Epidermal growth factor receptor (Homo sapiens), P00533+P40337 [UNDEFINED MUTATION] (P00533 whole entry, looked up, stated change not applied): as the sequence (P00533 whole entry, looked up, stated change not applied) above
Sequence of von Hippel-Lindau disease tumor suppressor/Epidermal growth factor receptor (Homo sapiens), P00533+P40337 [UNDEFINED MUTATION] (P40337 whole entry, looked up, stated change not applied): as the sequence (P40337 whole entry, looked up, stated change not applied) above

With `Cc1ncsc1-c1ccc(CNC(=O)[C@@H]2C[C@@H](O)CN2C(=O)[C@@H](NC(=O)CCCCCCN2CCN(c3ccc(Nc4ncc5nc(Nc6ccccc6)n(C6CCCC6)c5n4)cc3)CC2)C(C)(C)C)cc1` the IC50 (A-431) was 245 nM, the Activity (HCC827) was “Active” and the DC50 [1] was 0.51 nM. For the same molecule, the Emax [2] was 90.3% and the Activity [3] was “inactive”.
